The record followed here is the EternaBench riboswitch data.

In this data set the test system is MS2 coat protein. Kind of data set: apparent Kd, MS2 coat protein; higher = weaker binding; RNA-MaP array; FMN 200 µM where present. Summed up: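 Stalled E. coli RNA polymerase transcribed the designs on Illumina sequencing-chip clusters. SNAP-549-labelled MS2 coat protein was titrated from 0.7 or 1.5 nM, doubling to 3 µM, without and then with constant ligand, in 100 mM Tris-HCl pH 7.5, 80 mM KCl, 4 mM MgCl2, BSA, DTT, yeast tRNA and Tween-20. Per-cluster binding curves were fitted to green signal normalised to red-channel RNA signal and control-cluster median Fmax. The apparent Kd is the median of the filtered fits.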

[1] abbreviates: designed as: OFF switch for flavin mononucleotide, no ligand.
[2] abbreviates: ligand present: flavin mononucleotide, designed as: OFF switch for flavin mononucleotide.
Setting [3] is: designed as: ON switch for flavin mononucleotide, no ligand.
Setting [4] is: ligand present: flavin mononucleotide, designed as: ON switch for flavin mononucleotide.

What is called apparent Kd is a dissociation constant that holds for the conditions of the assay. With “UUAACUCAUGUAGGAUAUGCAUGGCGAAGCUACGCAGAAGGACAUGAGGAUCACCCAUGUUCUAGCGUCUGAGAACAGAUGCAA”, the “apparent Kd” value runs as follows: under setting [1], 49.2 nM; under setting [2], 400 nM.

For “CGGUGACGUGUAGGAUAUGGCGCUGGGUUUUGCCCAGAAGGACAUGAGGAUCACCCAUGUGGUAGAGGGCUGGCGGCCGCCCGC”, the “apparent Kd” value came out at 29.4 nM under setting [1] and 29.2 nM under setting [2].

Regarding “GGAAAACAUGAGGAUCACCCAUGUGAAAACGUGGGAGGAUAUGGAUGGAAACCAUACUGUCCAGAAGGCCCAUGUC”, the “apparent Kd” value under setting [3] came to 67.6 nM and the “apparent Kd” value under setting [4] was 18.9 nM.

As for “UCAUGUCCUGAGGAUAUGUAGCGGAUAAACGCAACAGAAGGCAGGACAUGAGGAUCACCCAUGUGUGCCUUCUA”, the “apparent Kd” value by setting is: under setting [1], 96.6 nM; under setting [2], 14.2 nM.

Consider “GUUAAUUAGUGAGGAUAUACAGUAUUUAAUACUGUAGAAGGCACAAUCCUCAAGACAUGAGGAUCACCCAUGUGAUAAUAAGCU”, for which the “apparent Kd” value stood at 35.4 nM under setting [1] and 139 nM under setting [2].

In the case of “CUCGAGUUAGGAUAUCGAACGUAACAAGCGGAAACUCCCGCCGAGAAGGAACAUGAGGAUCACCCAUGUGAAAC”, the “apparent Kd” value by setting is: under setting [1], 14.9 nM; under setting [2], 18.3 nM.

On to “GUCAGCUCCUGAGGAUAUACAACACUGCUUCGGCAGUGUAUUAAGAUCACAUGAGGAUCACCCAUGUAGAAGGCACGAGCUGAU”, for which the “apparent Kd” value under setting [1] worked out at 12.1 nM and the “apparent Kd” value under setting [2] amounted to 156 nM.

As for “UACAUUACUGAGAAGGGAUACAUAUAAUUUUAGUCAGGAUAUCGAUACAGUGCAGCAUGAGGACAUGAGGAUCACCCAUGUAUU”, the “apparent Kd” value under setting [3] worked out at 24.4 nM and the “apparent Kd” value under setting [4] came out at 19.5 nM.

“UGGGUAAGUGUAGGAUAUUUAUAUUAAUAGUAUGGAGAAGGACAUGAGGAUCACCCAUGUACAGGGAGUUACCCAUUUCCUCUC”: the “apparent Kd” value is 778 nM under setting [1] and 1200 nM under setting [2].

In the case of “GCGUAAAAGAUCCUAUUUAUCUACAUGAGGAUCACCCAUGUGCAGGAUAUGCUAAAAUUAAAAUAGCAGAAGGGCAAUAACCGC”, the “apparent Kd” value is, setting by setting: under setting [1], 54 nM; under setting [2], 179 nM.

On to “GAAUUAUUACAGAAGGUGUUUUACAUGAGGAUCACCCAUGUUUUAUUGUUUAAAUUUGUUAUUUACAAGGAUAUGUUCUAUUCU”, for which the “apparent Kd” value reads like this: under setting [3], 27 nM; under setting [4], 21.9 nM.

For the sequence “UUUUUGUGAGGAUAUCAGUAGUAGAACAAUAGUACUACUACUGAGAAGGCACAUGAGGAUCACCCAUGUUCCUC”, the “apparent Kd” value runs as follows: under setting [1], 58.1 nM; under setting [2], 325 nM.

As to “CGUCAGUGAGGAUAUGGUGUCGUUUACAUGAGGAUCACCCAUGUUUCAUGGGACUAGAGACUAGAAGGUACUGACG”, the “apparent Kd” value stood at 97.4 nM under setting [1] and 266 nM under setting [2].

Regarding “UUUAUAAAUUAGAAGGCGAGAUGAAUUACAAUAGACAUGAGGAUCACCCAUGUGUACCCAUGUCUUGAGGAUAUAGUCAUAUAU”, the “apparent Kd” value under setting [3] amounted to 132 nM and the “apparent Kd” value under setting [4] came to 48 nM.

As for “CAAUAACCCUCAUGUACCUGAGGACAUGAGGAUCACCCAUGUAAGGAUAUAGCCAUUAAAUCUAACUAGAAGGUAUAAAUAACC”, the “apparent Kd” value worked out at 1090 nM under setting [1] and 552 nM under setting [2].

“AGUGUCAUCGAGAAGGCCUCGACAUGAGGAUCACCCAUGUUGUUAUAUGGGAGGAUAUCGAUGAUACAGCUACGUUUCGUAGCA”: the “apparent Kd” value is 51.6 nM under setting [3] and 14.7 nM under setting [4].

On to “AAAGAACAUGAGGAUCACCCAUGUGAGGAUAUGCGAAAACCGCUGACAAACCAGACGGGCAGAAGGCAUAUGGU”, for which the “apparent Kd” value was found to be 56.2 nM under setting [1] and 76.3 nM under setting [2].

With “AUCAGCUCGUCAGGAUAUACGUCACUGCUUCGGCAGUGUGGUAAGAUCACAUGAGGAUCACCCAUGUAGAAGGGACGAGCUGAG”, the “apparent Kd” value by setting is: under setting [1], 13.2 nM; under setting [2], 260 nM.

Regarding “UGGCCCGCCGGAGGAUAUCUACUCUGUGGUGCACUGCGUUUGCAAUACAUGAGGAUCACCCAUGUAGAGAAGGCCGAGGGCACA”, the “apparent Kd” value under setting [2] is 66.9 nM.

For the sequence “CCGGAAAUAGAGGAUAUAGGAGUCGAUAGACUCCUAGAAGGCUAUACAUGAGGAUCACCCAUGUGUCCUACCGG”, the “apparent Kd” value is 17.4 nM under setting [1] and 39.6 nM under setting [2].
